Activity calls are given as the source filed them. The calls are words filed in the database; no cut-off is given here.
Tests used:
[1] = system: Human immunodeficiency virus 1; test: Inhibition of HIV1 gp41-induced cell-cell fusion between viral protein expressing human HL2/3 cells and TZM-bl target cells at 25 uM preincubated with cells followed by co-incubation for 6 hrs by luciferase reporter gene assay relative to control
Outline: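 TZM-bl receptor cells seeded a day ahead, then TZM-bl and HL2/3 effector cells pretreated with 25 μM compound (DMSO stock diluted in complete medium), DMSO alone (maximum signal) or 1 μM C34 (maximum inhibition); cells co-incubated 6 h at 37 °C, 5% CO2. Fusion read by luciferase in a combined luciferase/viability kit; signal normalized to controls. Duplicate wells per compound.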

[2] = Cytotoxicity against human HL2/3 cells assessed as decrease in cell viability at 25 uM after 6 hrs; assay type: cell-based; conditions: hl2/3, 6 h
Outline: (§1)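 Viability measured in the same wells as the fusion read-out, using the combined luciferase/cell-viability kit. TZM-bl and HL2/3 cells were pretreated with 25 μM compound, DMSO or 1 μM C34, then co-cultured 6 h at 37 °C, 5% CO2. Duplicate wells per compound.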

TZM = test: Cytotoxicity against human TZM-bl cells assessed as decrease in cell viability at 25 uM after 6 hrs; assay type: cell-based; outline: as §1
[3] = system: Human immunodeficiency virus 1; test: Antiviral activity against HIV1 assessed as inhibition of viral entry into human TZM-bl cells at 25 uM preincubated with cells for 1 hr followed by inoculation with 1 hr compound pretreated virus measured 48 hrs post compound wash out by luciferase reporter gene assay relative to control; assay type: functional; conditions: for inhibition at 25 µM: Human immunodeficiency virus 1, TZM-bl
Outline: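 HIV-1 made by PEI co-transfection of pNL4-3.HSA.R-E- and pHXB2-env; titer set by X-Gal staining on TZM-bl. TZM-bl seeded 10^4/well a day ahead, pretreated 1 h at 37 °C with 25 μM compound, DMSO or 1 μM C34. Virus (MOI 0.1) preincubated 1 h with the same treatment, added, spinoculated 1,000 × g 1 h RT, 1 h 37 °C, washed, luciferase read at 48 h, normalized.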

[4] = system: Human immunodeficiency virus 1; test: Antiviral activity against VSV-G pseudotyped HIV1 assessed as inhibition of virus entry by cell-based assay; assay type: functional
Outline: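 VSV-G-pseudotyped HIV-1 (pNL4-3.HSA.R-E- plus pCMV-VSV-G, made by PEI transfection), tested at 25 μM. TZM-bl cells (10^4/well) and MOI 0.1 virus were each pretreated 1 h at 37 °C. Compound medium was replaced with the treated virus, then spinoculation at 1,000 × g for 1 h at room temperature and 1 h at 37 °C. Cells were washed, grown 48 h drug-free, and read by luciferase. Bafilomycin A1 control.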

| SMILES | inhibition [1] [%] | Activity [2] | Activity (TZM) | inhibition at 25 µM [3] [%] | inhibition [4] | inhibition [3] |
| --- | --- | --- | --- | --- | --- | --- |
| Cc1ccc(CNC(=O)c2oc3ccc(S(=O)(=O)N4CCC5(CC4)OCCO5)cc3c2C)cc1 | > 50 | Non-Toxic | Non-Toxic | > 50 | inactive | – |
| COc1ccc(-c2cc(C(=O)NCc3ccc(Cl)cc3)n[nH]2)cc1S(=O)(=O)N1CCOCC1 | – | – | – | – | – | inactive |
| CCn1c(SCC(=O)N/N=C/c2cccc(Oc3ccccc3)c2)nnc1-c1ccc(OC)cc1 | – | – | – | – | – | inactive |
| Cn1c(SCC(=O)N/N=C/c2cc(Br)cc(Br)c2O)nc2ccccc21 | > 50 | Non-Toxic | Non-Toxic | > 50 | inactive | – |

Reference: ChEMBL document CHEMBL4020803, “Structure-based identification of inhibitors targeting obstruction of the HIVgp41 N-heptad repeat trimer” (Bioorg Med Chem Lett, 2017)
